Fold change (FC) and inhibition data for three compounds are collected here from ChEMBL document CHEMBL5653631, “A Potent and Selective ULK1 Inhibitor Suppresses Autophagy and Sensitizes Cancer Cells to Nutrient Stress” (iScience, 2018).

Structures are written as SMILES.

For test [1], the target named is T1, Calcium/calmodulin-dependent protein kinase type IV (Homo sapiens) (UniProt Q16566).
T1 sequence (whole entry): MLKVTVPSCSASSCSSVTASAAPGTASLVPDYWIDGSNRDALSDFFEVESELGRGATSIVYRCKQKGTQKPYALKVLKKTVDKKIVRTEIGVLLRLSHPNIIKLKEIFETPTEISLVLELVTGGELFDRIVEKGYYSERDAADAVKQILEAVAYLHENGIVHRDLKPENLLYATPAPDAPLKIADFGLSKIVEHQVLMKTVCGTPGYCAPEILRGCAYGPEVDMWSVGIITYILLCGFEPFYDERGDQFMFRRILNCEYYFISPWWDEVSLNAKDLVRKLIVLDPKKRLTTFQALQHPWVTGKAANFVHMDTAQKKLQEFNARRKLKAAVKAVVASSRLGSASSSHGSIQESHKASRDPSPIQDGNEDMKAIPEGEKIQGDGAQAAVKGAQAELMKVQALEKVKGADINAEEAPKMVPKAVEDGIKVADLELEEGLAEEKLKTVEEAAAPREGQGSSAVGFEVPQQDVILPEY
As to the kind of experiment: Inhibition of human recombinant CaMK4 at 15 nM related to control ULK1.

Test [2] deals with Serine/threonine-protein kinase pim-2 (Homo sapiens) (UniProt Q9P1W9). As to the kind of experiment: Inhibition of human recombinant PIM2 at 15 nM in presence of ATP by radiometric assay relative to control.
Sequence of Serine/threonine-protein kinase pim-2 (Homo sapiens) (Q9P1W9 whole entry, looked up): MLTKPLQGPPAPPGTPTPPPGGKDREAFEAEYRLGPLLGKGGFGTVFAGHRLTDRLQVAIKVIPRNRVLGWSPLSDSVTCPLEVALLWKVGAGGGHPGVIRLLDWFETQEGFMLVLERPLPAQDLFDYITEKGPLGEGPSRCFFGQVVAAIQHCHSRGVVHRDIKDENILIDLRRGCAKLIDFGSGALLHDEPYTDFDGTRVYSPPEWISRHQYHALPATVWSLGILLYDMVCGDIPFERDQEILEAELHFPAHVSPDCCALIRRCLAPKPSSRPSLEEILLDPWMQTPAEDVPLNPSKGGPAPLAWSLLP
The target in test [3] is T2, Serine/threonine-protein kinase ICK (Homo sapiens) (UniProt Q9UPZ9).
T2 sequence (whole entry): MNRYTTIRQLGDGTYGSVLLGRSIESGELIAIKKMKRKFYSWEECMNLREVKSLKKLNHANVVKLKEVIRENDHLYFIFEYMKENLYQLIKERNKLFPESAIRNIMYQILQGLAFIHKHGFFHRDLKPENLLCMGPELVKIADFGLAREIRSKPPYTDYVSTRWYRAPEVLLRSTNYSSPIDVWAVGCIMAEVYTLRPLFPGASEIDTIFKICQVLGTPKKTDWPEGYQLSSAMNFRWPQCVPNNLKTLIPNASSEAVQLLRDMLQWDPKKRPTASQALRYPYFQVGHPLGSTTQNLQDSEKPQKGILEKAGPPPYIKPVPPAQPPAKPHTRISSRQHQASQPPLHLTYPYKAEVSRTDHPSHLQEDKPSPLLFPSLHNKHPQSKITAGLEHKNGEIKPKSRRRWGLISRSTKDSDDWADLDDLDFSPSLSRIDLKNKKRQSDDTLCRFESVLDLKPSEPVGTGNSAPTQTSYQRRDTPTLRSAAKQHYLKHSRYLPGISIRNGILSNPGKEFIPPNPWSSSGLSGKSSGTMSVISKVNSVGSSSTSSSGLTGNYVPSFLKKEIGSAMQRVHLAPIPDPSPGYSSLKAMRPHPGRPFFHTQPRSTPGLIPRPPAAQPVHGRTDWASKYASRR
As to the kind of experiment: Inhibition of human recombinant ICK at 40 nM in presence of ATP by radiometric assay relative to control.

The target in test [4] is T3, Ephrin type-B receptor 2 (Homo sapiens) (UniProt P29323).
T3 sequence (whole entry): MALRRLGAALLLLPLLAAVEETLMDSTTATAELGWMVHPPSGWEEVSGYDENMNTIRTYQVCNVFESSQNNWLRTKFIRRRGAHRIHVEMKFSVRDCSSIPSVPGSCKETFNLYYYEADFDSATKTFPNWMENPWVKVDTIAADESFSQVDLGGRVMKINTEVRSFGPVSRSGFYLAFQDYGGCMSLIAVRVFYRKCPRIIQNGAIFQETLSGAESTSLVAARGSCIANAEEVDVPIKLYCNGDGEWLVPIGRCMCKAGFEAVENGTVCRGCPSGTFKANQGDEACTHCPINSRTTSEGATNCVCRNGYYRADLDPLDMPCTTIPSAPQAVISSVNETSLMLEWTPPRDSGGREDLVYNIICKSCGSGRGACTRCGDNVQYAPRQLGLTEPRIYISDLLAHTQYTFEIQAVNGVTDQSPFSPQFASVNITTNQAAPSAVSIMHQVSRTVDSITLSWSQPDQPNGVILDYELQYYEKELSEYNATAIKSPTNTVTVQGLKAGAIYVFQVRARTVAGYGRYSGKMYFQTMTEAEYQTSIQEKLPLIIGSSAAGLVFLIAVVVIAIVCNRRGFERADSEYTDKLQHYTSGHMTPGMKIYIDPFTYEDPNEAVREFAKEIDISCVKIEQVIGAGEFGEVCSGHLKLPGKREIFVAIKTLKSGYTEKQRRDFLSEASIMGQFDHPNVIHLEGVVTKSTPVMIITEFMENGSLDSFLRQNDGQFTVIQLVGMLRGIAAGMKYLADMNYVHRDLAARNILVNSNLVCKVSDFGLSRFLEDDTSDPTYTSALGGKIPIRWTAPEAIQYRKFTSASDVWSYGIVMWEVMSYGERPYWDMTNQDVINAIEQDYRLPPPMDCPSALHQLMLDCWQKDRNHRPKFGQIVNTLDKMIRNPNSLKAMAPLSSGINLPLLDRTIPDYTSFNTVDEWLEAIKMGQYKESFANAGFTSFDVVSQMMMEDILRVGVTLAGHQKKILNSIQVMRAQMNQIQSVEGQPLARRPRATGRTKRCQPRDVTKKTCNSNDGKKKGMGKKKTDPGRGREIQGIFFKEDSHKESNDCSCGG
The experiment in a line: Inhibition of human recombinant EphB2 at 40 nM related to control ULK1.

Test [5] addresses Protein-tyrosine kinase 6 (Homo sapiens) (UniProt Q13882). As to the kind of experiment: Inhibition of human recombinant BRK at 500 nM in presence of ATP by radiometric assay relative to control. The essentials:
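Part of a radiometric in vitro activity panel of 327 recombinant human kinases. Each kinase was tested in duplicate at one inhibitor concentration. Activity remaining was expressed as a percentage of the vehicle control, and percent inhibition was taken as 100 minus that value.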

Test [6] deals with Myosin light chain kinase, smooth muscle (Homo sapiens) (UniProt Q15746). The experiment in a line: Inhibition of human recombinant smMLCK at 500 nM in presence of ATP by radiometric assay relative to control.
Sequence of Myosin light chain kinase, smooth muscle (Homo sapiens) (Q15746 whole entry): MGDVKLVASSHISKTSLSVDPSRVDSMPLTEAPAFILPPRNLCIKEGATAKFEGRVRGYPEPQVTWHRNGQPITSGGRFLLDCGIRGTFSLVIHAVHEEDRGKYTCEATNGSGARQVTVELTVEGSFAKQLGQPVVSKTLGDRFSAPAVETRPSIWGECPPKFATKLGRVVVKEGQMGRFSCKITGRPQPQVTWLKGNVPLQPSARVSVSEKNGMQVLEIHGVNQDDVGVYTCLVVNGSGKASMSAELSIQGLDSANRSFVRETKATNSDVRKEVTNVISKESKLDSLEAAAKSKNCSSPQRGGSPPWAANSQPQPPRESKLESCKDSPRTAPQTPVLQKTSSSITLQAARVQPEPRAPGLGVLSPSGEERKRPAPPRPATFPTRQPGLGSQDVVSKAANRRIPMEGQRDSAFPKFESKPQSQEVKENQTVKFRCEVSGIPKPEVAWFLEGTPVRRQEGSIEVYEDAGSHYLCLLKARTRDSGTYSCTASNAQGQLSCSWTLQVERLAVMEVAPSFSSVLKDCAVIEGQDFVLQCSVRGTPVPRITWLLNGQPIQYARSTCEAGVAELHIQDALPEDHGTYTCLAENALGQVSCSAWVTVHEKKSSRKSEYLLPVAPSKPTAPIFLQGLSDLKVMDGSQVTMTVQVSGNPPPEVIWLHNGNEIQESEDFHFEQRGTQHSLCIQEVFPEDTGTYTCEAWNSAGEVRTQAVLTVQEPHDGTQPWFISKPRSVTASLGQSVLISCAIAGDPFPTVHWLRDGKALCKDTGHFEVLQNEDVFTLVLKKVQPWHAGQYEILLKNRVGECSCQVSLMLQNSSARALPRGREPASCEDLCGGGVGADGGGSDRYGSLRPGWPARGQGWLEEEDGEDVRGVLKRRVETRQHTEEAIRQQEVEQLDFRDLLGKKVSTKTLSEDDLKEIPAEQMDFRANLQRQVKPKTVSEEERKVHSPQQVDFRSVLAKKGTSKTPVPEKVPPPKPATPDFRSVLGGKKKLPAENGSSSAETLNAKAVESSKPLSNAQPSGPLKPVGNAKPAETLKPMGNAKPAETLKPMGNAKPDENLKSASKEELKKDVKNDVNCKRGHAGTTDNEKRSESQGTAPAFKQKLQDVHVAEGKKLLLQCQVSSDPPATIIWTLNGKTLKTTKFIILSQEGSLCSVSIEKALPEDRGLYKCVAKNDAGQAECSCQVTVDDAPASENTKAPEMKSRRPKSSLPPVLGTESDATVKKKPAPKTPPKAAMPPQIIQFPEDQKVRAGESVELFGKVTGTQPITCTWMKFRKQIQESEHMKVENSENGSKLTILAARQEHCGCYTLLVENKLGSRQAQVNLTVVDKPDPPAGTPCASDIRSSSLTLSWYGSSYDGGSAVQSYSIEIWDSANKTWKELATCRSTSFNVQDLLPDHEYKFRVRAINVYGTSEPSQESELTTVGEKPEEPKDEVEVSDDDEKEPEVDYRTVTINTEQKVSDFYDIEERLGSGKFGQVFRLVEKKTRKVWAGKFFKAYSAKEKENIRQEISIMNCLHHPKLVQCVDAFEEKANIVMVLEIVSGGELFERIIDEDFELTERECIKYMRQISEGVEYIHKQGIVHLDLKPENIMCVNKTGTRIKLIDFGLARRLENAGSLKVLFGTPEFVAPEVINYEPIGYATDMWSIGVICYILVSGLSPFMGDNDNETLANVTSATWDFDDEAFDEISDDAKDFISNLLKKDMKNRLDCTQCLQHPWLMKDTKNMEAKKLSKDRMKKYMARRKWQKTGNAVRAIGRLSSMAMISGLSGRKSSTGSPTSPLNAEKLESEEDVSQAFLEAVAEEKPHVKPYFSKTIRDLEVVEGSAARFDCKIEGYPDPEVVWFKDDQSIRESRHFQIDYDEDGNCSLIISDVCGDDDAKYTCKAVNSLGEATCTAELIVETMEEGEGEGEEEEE
Test [7] has as its target Tyrosine-protein kinase BTK (Homo sapiens) (UniProt Q06187). The experiment in a line: Inhibition of human recombinant BTK at 500 nM in presence of ATP by radiometric assay relative to control.

Sequence of Tyrosine-protein kinase BTK (Homo sapiens) (Q06187 whole entry): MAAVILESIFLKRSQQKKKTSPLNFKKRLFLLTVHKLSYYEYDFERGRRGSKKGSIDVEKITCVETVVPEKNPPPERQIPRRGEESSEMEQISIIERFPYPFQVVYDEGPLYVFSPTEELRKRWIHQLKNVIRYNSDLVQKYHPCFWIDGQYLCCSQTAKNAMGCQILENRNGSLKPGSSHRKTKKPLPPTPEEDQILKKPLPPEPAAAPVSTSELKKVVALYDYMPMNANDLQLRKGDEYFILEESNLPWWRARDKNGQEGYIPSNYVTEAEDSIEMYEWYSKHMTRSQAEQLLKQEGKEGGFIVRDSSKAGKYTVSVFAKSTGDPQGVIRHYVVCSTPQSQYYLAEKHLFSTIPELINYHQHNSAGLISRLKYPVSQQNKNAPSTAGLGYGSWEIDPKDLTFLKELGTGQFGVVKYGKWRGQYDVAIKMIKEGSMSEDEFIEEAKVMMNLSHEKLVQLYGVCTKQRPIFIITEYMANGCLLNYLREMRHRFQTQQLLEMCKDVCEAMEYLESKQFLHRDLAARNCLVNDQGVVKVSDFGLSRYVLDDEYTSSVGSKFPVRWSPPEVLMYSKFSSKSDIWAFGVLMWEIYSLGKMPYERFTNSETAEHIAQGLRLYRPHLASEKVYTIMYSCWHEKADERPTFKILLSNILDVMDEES
Sequence of Protein-tyrosine kinase 6 (Homo sapiens) (Q13882 whole entry, looked up): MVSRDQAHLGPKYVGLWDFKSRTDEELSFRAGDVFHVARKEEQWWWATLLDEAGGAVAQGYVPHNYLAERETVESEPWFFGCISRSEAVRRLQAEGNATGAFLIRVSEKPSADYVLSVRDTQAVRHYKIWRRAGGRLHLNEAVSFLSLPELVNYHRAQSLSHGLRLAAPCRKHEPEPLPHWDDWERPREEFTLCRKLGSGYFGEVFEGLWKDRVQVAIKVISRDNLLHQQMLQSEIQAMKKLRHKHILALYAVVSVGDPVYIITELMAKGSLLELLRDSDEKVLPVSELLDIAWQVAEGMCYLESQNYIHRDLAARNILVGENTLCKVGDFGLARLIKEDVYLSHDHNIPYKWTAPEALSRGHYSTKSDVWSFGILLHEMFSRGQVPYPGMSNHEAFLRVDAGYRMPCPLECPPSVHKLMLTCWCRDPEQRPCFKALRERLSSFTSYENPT

Turning to `CC(C)[C@H](NC(=O)c1cc(-c2cnn3cc(-c4ccc(OCCN5CCCCC5)cc4)cnc23)cs1)C(F)(F)F`, in test [1], the fold change (FC) was 0. The inhibition in test [2] was 0%.

With `O=C(N[C@@H](C1CC1)C(F)(F)F)c1cc(-c2cnn3cc(-c4ccc(F)cc4)cnc23)cs1`, in test [3], the inhibition stood at 0%. Also, the fold change (FC) in test [4] turned out to be 0.05.

Regarding `CNC(=O)c1ccccc1Oc1nc(Nc2cc(OC)c(OC)c(OC)c2)ncc1Br`, the inhibition in test [5] worked out at 2%; in test [6], 5%; in test [7] it was 0%.

A word on the inhibition: it is the share of the control response that was lost under treatment.
